Measurements published in ChEMBL document CHEMBL5653624 (Biochem Pharmacol, 2016).
The source made the active and inactive calls. No cut-off for these calls is given here.

Tests used:
[1] = target: T1, Histone deacetylase 3 (Mus musculus) (UniProt O88895); assay: Inhibition of HDAC3 in mouse RAW264.7 cells assessed as effect on LPS/IFNgamma-induced NF-kappaB p65 nuclear translocation preincubated for 20 hrs followed by LPS/IFNgamma stimulation and measured after 1 hr by Western blot analysis; assay type: cell-based
T1 sequence (whole entry): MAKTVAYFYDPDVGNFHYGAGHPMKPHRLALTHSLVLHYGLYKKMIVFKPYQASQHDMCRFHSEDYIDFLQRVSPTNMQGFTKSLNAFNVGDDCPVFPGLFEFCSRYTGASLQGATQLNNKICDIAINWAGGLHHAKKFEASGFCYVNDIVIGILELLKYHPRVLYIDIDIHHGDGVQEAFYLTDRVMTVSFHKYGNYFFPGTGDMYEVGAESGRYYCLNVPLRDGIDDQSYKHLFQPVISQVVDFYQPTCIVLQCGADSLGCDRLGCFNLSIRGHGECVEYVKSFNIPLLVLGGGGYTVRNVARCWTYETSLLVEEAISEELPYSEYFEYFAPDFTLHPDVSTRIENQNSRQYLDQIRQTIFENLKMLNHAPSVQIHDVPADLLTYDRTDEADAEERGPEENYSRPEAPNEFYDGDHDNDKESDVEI
Procedure, shortened: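 After 20 h inhibitor then 1 h LPS/IFNγ, RAW 264.7 cells fractionated into nuclear and cytosolic parts and immunoblotted for NF-κB p65; PARP-1 and β-actin as internal controls; densitometry as fold change versus LPS/IFNγ-treated control; 4 independent experiments, mean ± SD.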

Lung = assay: Antiinflammatory activity in C57bl/6 mouse precision-cut lung slices assessed as effect on LPS/IFNgamma-induced HDAC1 gene expression at 1 to 10 uM preincubated for 20 hrs followed by LPS/IFNgamma stimulation and measured after 4 hrs by RT-qPCR analysis; assay type: functional, tissue-based; details: dose 1-10 µM, time 24.0 hrs

inhibition [1]: inactive
SMILES: Nc1cc(F)ccc1NC(=O)/C=C/c1cnn(C/C=C/c2ccccc2)c1
Activity (Lung): inactive
